Assay outcomes: PubChem BioAssay, several laboratories
Bfl-1 A1 inh – inhibitors of the anti-apoptotic protein A1, read as caspase activation. MEF A1-2A-BIM cells, Caspase-Glo 3/7 luminescence, 3 h; percent of clofoctol response, vehicle zero. caspase activation, % (test concentration not listed). 330,000 compounds, 0.066% hits;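 active = over half of replicate activation scores above 10%, or exactly half above 10 with the replicate mean above 10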
MsrA act – bovine methionine sulfoxide reductase A activation; purified bovine MsrA, absorbance read-out; activation, % at 10.6 µM; 360,000 compounds, 0.3% hits; in the data active = activation above about 7.5%
procasp7 counter – counter-screen for procaspase-3 activators: activators of human procaspase-7; activation, % at 8.5 µM; AID 463210; 330,000 compounds, 0.093% hits; recombinant procaspase-7, Ac-DEVD-pNA absorbance 405 nm; D23A/D198A/D206A triple mutant, cannot self-cleave; scale: DMSO 0, 5 µM enzyme 100;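 active = percent activation above the screen-wide mean plus 3 SD, cut at about 25% in these data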
Target sequence (P55210 whole entry D23A/D198A/D206A): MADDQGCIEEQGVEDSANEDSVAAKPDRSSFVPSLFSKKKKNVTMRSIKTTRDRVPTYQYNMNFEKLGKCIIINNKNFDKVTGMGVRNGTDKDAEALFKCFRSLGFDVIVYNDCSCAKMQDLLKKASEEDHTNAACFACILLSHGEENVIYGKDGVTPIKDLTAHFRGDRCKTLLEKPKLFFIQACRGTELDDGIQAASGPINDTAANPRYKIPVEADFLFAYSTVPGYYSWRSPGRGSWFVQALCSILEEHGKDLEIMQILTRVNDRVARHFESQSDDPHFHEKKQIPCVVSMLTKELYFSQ
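Material: Procaspase-7 triple mutant (PC-7 D3A) | Quantity: 2 µM procaspase-7 mutant as dispensed | Reagent: DEVD-pNA substrate | Times: 1 h preincubation, 2 h reaction | Technique: 405 nm absorbance of p-nitroaniline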
proCasp3 act – activators of human procaspase-3. P42574. recombinant procaspase-3 D3A, Ac-DEVD-pNA absorbance 405 nm. activation, % at 8.5 µM. 330,000 compounds, 0.11% hits;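 active = activation above the mean of all tested compounds plus 3 SD, cut at about 21% in these data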
Target sequence (P42574 whole entry D9A/D28A/D175A): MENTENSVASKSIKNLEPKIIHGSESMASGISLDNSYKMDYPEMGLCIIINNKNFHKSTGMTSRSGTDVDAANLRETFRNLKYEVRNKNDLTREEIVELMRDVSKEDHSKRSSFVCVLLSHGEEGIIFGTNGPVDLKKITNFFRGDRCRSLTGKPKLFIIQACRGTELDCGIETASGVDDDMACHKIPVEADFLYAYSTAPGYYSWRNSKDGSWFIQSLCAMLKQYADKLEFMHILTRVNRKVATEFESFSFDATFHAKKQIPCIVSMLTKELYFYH
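Assay system – Procaspase-3 D3A mutant · Benchmarks – DMSO low control, extra-enzyme high control · Technique – 405 nm absorbance of p-nitroaniline, reads at 0 and 120 min · Doses – 8.5 µM nominal · Measure – % activation between DMSO and enzyme-spiked controls · Also added – Ac-DEVD-pNA chromogenic peptide substrate · Schedule – 1 h compound preincubation, 2 h substrate hydrolysis at 25 °C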
MsrA inhibitor – inhibits bovine methionine sulfoxide reductase A | purified bovine MsrA, absorbance read-out | inhibition, % at 15.5 µM | AID 651718 | 360,000 compounds, 0.75% hits
MsrA conf – bovine MsrA inhibition, confirmed; shares compounds with MsrA inhibitor; purified bovine MsrA, absorbance read-out; inhibition, % at 15.5 µM; 2,300 compounds, 41% hits; AID 651822;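 also: coupled to thioredoxin reductase with NADPH and selenocystamine and DMSO as substrate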
Hits are given with their value; 0 = inactive; ? = inconclusive; - = no result given. The list is not random: actives were taken first. Their share in the collection is about 1.2%. Rule as the data show it, unless noted: active = inhibition above about 4.5%; inactive = the rest.

SMILES	Bfl-1 A1 inh	MsrA act	procasp7 counter	proCasp3 act	MsrA inhibitor	MsrA conf
O=[N+]([O-])c1ccccc1S(=O)(=O)Nc1cccc(S(=O)(=O)N2CCCC2)c1	0	0	0	0	0	-
Cc1ccc(-c2ccc(CN3C(C(C)C)C(=O)N(Cc4cn(CCC5OCCO5)nn4)CCS3(=O)=O)cc2)c(C)c1 (configuration not stated)	-	0	-	-	0	-
O=C(c1ccc(CN2CCOCC2)cc1)N1CCN(Cc2ccccc2)CC1	0	0	0	0	0	-
Cc1ccc(C(=O)N/N=C/c2ccc(N3CCOCC3)cc2)c(C)c1	0	0	0	0	5.5	0
C#CCn1c(=NC(=O)c2ccc(S(=O)(=O)N3CCCc4ccccc43)cc2)sc2cc(S(N)(=O)=O)ccc21	0	0	0	0	5.3	0
C/C=C/C=C/C(=O)c1cc(C)c(OC(=O)CNC(=O)OC(C)(C)C)c(C)c1O	-	-	-	-	0	-
C#CCN(C[C@H]1[C@H](OC(=O)Nc2cccs2)[C@H](OC(=O)Nc2cccs2)CN(C(=O)OC(C)C)N1C(=O)OC(C)C)S(=O)(=O)c1ccc(C)cc1	-	-	-	-	0	-
O=c1[nH]n(-c2ccccc2)c(=O)cc1Cl	-	0	-	-	0	-
CCOC(=O)N1CCN(/C=C(\C#N)c2nc3ccccc3s2)CC1	0	0	0	0	7.0	5.2
O=c1cc(-c2ccc(O)cc2)oc2ccccc12	0	0	0	0	0	-
O=C(O)c1ccc(/C=N/NC(=S)NCCN2CCOCC2)cc1	0	0	0	0	6.1	0
Nc1c(C(=O)N/N=C/c2cccnc2)oc2nc(-c3ccco3)cc(-c3ccco3)c12	0	0	0	0	0	-
CCCCn1c(C)cc(/C=C(\C#N)C(=O)O)c1C	0	0	0	0	0	-
CCOC(=O)C1=C(C)NC2=C(C(=O)CCC2)C1c1cn(Cc2ccc(Cl)cc2Cl)nc1-c1ccccc1 (configuration not stated)	0	0	0	0	4.7	0
Nc1ncnc(NCc2ccccc2)c1[N+](=O)[O-]	0	0	0	0	4.9	0
NC(=O)c1ncn2c(=O)n(CCCl)nnc12	-	-	-	-	0	-
COc1ccc(-c2cc(-c3ccccc3)nc(=O)[nH]2)cc1	0	0	0	0	5.3	0
CCN(CC)CCN(C(=O)c1ccc2c(c1)OCCO2)c1nc2cc3c(cc2s1)OCO3	0	0	0	0	0	-
C#CCN(C[C@H]1[C@H](OC(=O)Nc2c(C)noc2C)[C@H](OC(=O)Nc2c(C)noc2C)CN(C(=O)OC(C)C)N1C(=O)OC(C)C)S(=O)(=O)c1ccc(C)cc1	-	-	-	-	0	-
NC(=S)N/N=C/c1ccc(-c2ccccc2)o1	0	0	0	0	6.7	0
Cc1nn(C)cc1/C=C/C(=O)c1cccs1	0	0	0	0	5.4	0
Cc1cc(NC(=O)c2ccc(Cl)cc2)c(C)cc1O	0	0	0	0	0	-
COc1ccc(C(=O)NCC(=O)N/N=C/C(C)=C/c2ccco2)cc1OC	0	0	0	0	6.6	0
O=C(N/N=C/c1cccc([N+](=O)[O-])c1)c1cccs1	0	0	0	0	0	-
CC(=O)c1c(C)nc(C)nc1NC(=O)Cc1ccccc1	?	0	0	0	0	-
SMILES	Bfl-1 A1 inh	MsrA act	procasp7 counter	proCasp3 act	MsrA inhibitor	MsrA conf
Cc1cc2nc(-c3ccc[nH]c3=O)n(Cc3ccc(F)cc3)c2cc1C	0	0	0	0	0	-
COc1cccc(-c2cc(NC=O)c3ncc(-c4cccc(C(=O)NCCN(C)C)c4)n3c2)c1	-	0	-	-	0	-
CCCc1c(C)nn(C(=O)/C(C#N)=N/Nc2ccccc2[N+](=O)[O-])c1C	0	0	0	0	10.2	6.9
O=C(N/N=C/c1ccc(N2CCOCC2)cc1)c1ccc(O)cc1	0	0	0	0	5.6	4.8
COc1ccc(C)cc1NC(=O)C(Sc1nnc(Nc2cc(C)ccc2OC)s1)c1ccccc1 (configuration not stated)	0	0	0	0	5.2	0
CCCCN1C(=O)C(CC(=O)NCCN2CCOCC2)CC(C(=O)N(C)C)=C1C (configuration not stated)	-	0	-	-	0	-
CN(C)c1ccc(C=Nc2cnn(C)c2C(N)=O)cc1	0	0	0	0	4.9	0
COc1ccc(C(=O)N=c2sccn2C)cc1	0	0	0	0	5.8	0
COC(=O)c1ccc(-c2ccc(/C=N/NC(=O)Cc3nnc(N)s3)o2)cc1	0	0	0	0	4.8	0
Cc1nn(C)cc1/C=C/C(=O)c1ccccc1	0	0	0	0	0	-
O=C(O)c1cccc(N2C(=O)C=CC2=O)c1	-	0	-	-	0	-
Cc1cc(/C=C(\C#N)C(=O)O)c(C)n1-c1ccc(Br)cc1	0	0	0	0	7.4	4.8
Cc1cc(C)n2nc(C(F)(F)F)c(-c3ccccc3)c2n1	0	0	0	0	4.8	0
COc1ccc(/C=C(\C#N)C(=O)NC(C)c2ccccc2)cc1O (configuration not stated)	0	0	0	0	4.9	0
COC(=O)Cc1[nH]nc2c1C(c1cc(OC)c(OC)c(OC)c1)C(C#N)=C(N)O2 (configuration not stated)	0	0	0	0	0	-
Nc1nc2nccc(-c3ccc(Cl)cc3)n2n1	0	0	0	0	5.2	0
COc1ccc(NC(=O)CSc2nc(C)c3c(c2C#N)CCCC3)cc1	0	0	0	0	0	-
NS(=O)(=O)c1ccc(O)c(N2C(=O)c3cccc4c(C(=O)O)ccc(c34)C2=O)c1	0	0	0	0	5.0	0
Cc1ccc(-c2ccc(/C=N/NC(=O)c3ccccc3O)o2)cc1	0	-	0	0	-	-
COc1ccc(C(=O)NC2CC2)cc1OC1CCN(Cc2cc(C)cc(C)c2)CC1	0	0	0	0	0	-
O=C(COC(=O)c1ccc(O)cc1)NC(=O)NCc1ccccc1	0	0	0	0	0	-
C=CCC1S/C(=N/N=C/c2cccs2)NC1=O (configuration not stated)	0	0	0	0	6.7	5.7
CCN(CC)c1nc(N)c2c(N)n(-c3ccccc3C)c(=S)c(C#N)c2c1C#N	0	0	0	0	8.0	9.3
COC(=O)C1=C(C)N(C)C(=NCc2cccc(C(F)(F)F)c2)NC1c1ccc(F)cc1 (configuration not stated)	-	-	-	-	0	-
O=C(O)CCCNC(=O)/C(=C\C=C\c1ccccc1)NC(=O)c1ccccc1Cl	0	0	0	0	5.8	0
SMILES	Bfl-1 A1 inh	MsrA act	procasp7 counter	proCasp3 act	MsrA inhibitor	MsrA conf
COCCNC(=O)/C(C#N)=C\c1ccc(CNC(=O)C(=O)Nc2ccc(C)c(C)c2)o1	0	0	0	0	0	-
CC(=O)Nc1nc2cc(C(N)=O)ccc2s1	0	0	0	0	0	-
O=C(OCC(=O)c1ccc[nH]1)c1ccc([N+](=O)[O-])cc1	0	0	0	0	0	-
COc1ccc(C(=NNc2ccccc2C(=O)O)c2ccc(OC)cc2)cc1	0	0	0	0	5.1	0
CCOC(=O)C1=C(C(=O)OCC)C2N(Cc3ccc(C#N)cc3)c3ccccc3[C@@]23C[C@@H](C(=O)OC)N(S(=O)(=O)c2ccc(C)cc2)C3=N1 (some centres not stated)	-	-	-	-	0	-
O=c1cc(-c2ccc(O)cc2)oc2ccc(O)cc12	0	0	0	0	5.5	0
